Activity calls are given as the source filed them. No cut-off for these calls is given here.
What was measured:
HepG2 [1] = test: Cytotoxicity against human HepG2 cells after 48 hrs by MTT assay; assay type: functional, cell-based; details: HepG2, 48 h
MCF7 [2] = test: Cytotoxicity against human MCF7 cells after 48 hrs by MTT assay; assay type: functional, cell-based; details: MCF7, 48 h
MCF7 [3] = test: Cytotoxicity against adriamycin-resistant human MCF7 cells after 48 hrs by MTT assay; assay type: functional, cell-based; details: MCF7, 48 h
HepG2 [4] = test: Cell cycle arrest in human HepG2 cells assessed as accumulation at G0/G1 phase at 1.25 to 5 ug/ml after 24 hrs using propidium iodide by flow cytometry; assay type: functional, cell-based
In short: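 HepG2 cells incubated 24 h with compound at 1.25, 2.5 and 5.0 μg/mL or left untreated (control); cell cycle distribution read by flow cytometry; significance versus untreated control given as P < 0.05 / P < 0.01.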

[5] = Tmax in Sprague-Dawley rat at 25 mg/kg, po as single dose; assay type: ADME, organism-based; parameters: dose 25 mg/kg, route oral; details: in vivo
In short: (§1)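 Adult male Sprague–Dawley rats (n = 3) received a single oral dose of 25 mg/kg. Nine blood samples were drawn over 24 h to build a plasma concentration–time curve. Parameters were derived by noncompartmental analysis and reported as mean ± deviation.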

[6] = Cmax in Sprague-Dawley rat at 25 mg/kg, po as single dose; assay type: ADME, organism-based; parameters: dose 25 mg/kg, route oral; details: in vivo; in short: as §1
[7] = AUC (0 to t) in Sprague-Dawley rat at 25 mg/kg, po as single dose; assay type: ADME, organism-based; parameters: dose 25 mg/kg, route oral; details: plasma; in short: as §1
[8] = AUC (0 to infinity) in Sprague-Dawley rat at 25 mg/kg, po as single dose; assay type: ADME, organism-based; parameters: time infinity, dose 25 mg/kg, route oral; details: plasma; in short: as §1
[9] = Mean residence time in Sprague-Dawley rat at 25 mg/kg, po as single dose; assay type: ADME, organism-based; parameters: dose 25 mg/kg, route oral; details: in vivo; in short: as §1
[10] = Half life in Sprague-Dawley rat at 25 mg/kg, po as single dose; assay type: ADME, organism-based; parameters: dose 25 mg/kg, route oral; details: in vivo; in short: as §1

Compound | IC50 (HepG2 [1]) [µM] | further results
COc1cccc(CN2C[C@H]3CCCN4CCC[C@@H]([C@H]34)[C@H]2CCCCO)c1Cl | 23.6 | –
O=C(O)CCC[C@@H]1[C@H]2CCCN3CCC[C@H](CN1Cc1cccc4ccccc14)[C@@H]23 | > 40 | –
O=C(O)CCC[C@@H]1[C@H]2CCCN3CCC[C@H](CN1Cc1ccc4ccccc4c1)[C@@H]23 | > 40 | –
O=C(CCC[C@@H]1[C@H]2CCCN3CCC[C@H](CN1Cc1c4ccccc4cc4ccccc14)[C@@H]23)c1ccc(Cl)cc1 | 2 | –
COc1cccc(CN2C[C@H]3CCCN4CCC[C@@H]([C@H]34)[C@H]2CCCC(=O)O)c1OC | > 40 | –
COC(=O)CCC[C@@H]1[C@H]2CCCN3CCC[C@H](CN1Cc1ccccc1OC)[C@@H]23 | 10.3 | –
COc1cc(CN2C[C@H]3CCCN4CCC[C@@H]([C@H]34)[C@H]2CCCCO)cc(OC)c1OC | > 40 | –
Fc1ccc(C(=CCC[C@@H]2[C@H]3CCCN4CCC[C@H](CN2Cc2c5ccccc5cc5ccccc25)[C@@H]34)c2ccc(F)cc2)cc1 | 5.3 | –
COC(=O)CCC[C@@H]1[C@H]2CCCN3CCC[C@H](CN1Cc1ccc4ccccc4c1)[C@@H]23 | 5.8 | –
COC(=O)CCC[C@@H]1[C@H]2CCCN3CCC[C@H](CN1Cc1cc(OC)c(OC)c(OC)c1)[C@@H]23 | > 40 | –
COc1cc(CN2C[C@H]3CCCN4CCC[C@@H]([C@H]34)[C@H]2CCCC(=O)O)cc(OC)c1OC | > 40 | –
COC(=O)CCC[C@@H]1[C@H]2CCCN3CCC[C@H](CN1Cc1ccc(OC)c(OC)c1Cl)[C@@H]23 | 8.4 | –
COC(=O)CCC[C@@H]1[C@H]2CCCN3CCC[C@H](CN1Cc1ccc(OC)cc1)[C@@H]23 | 10.7 | –
COc1ccccc1CN1C[C@H]2CCCN3CCC[C@@H]([C@H]23)[C@H]1CCCCO | 34.6 | –
COC(=O)CCC[C@@H]1[C@H]2CCCN3CCC[C@H](CN1Cc1cccc4ccccc14)[C@@H]23 | 3.3 | –
COc1ccc(CN2C[C@H]3CCCN4CCC[C@@H]([C@H]34)[C@H]2CCCCO)c(Cl)c1OC | 15.7 | –
COC(=O)CCC[C@@H]1[C@H]2CCCN3CCC[C@H](CN1Cc1c4ccccc4cc4ccccc14)[C@@H]23 | 4.3 | –
CCC(O)(CC)CCC[C@@H]1[C@H]2CCCN3CCC[C@H](CN1Cc1c4ccccc4cc4ccccc14)[C@@H]23 | 2.7 | –
COc1ccccc1CN1C[C@H]2CCCN3CCC[C@@H]([C@H]23)[C@H]1CCCC(=O)O | > 40 | –
OCCCC[C@@H]1[C@H]2CCCN3CCC[C@H](CN1Cc1c4ccccc4cc4ccccc14)[C@@H]23 | 3.1 | IC50 (MCF7 [2]): 5.63 µM; IC50 (MCF7 [3]): 5.94 µM; Activity (HepG2 [4]): Active; Tmax [5]: 4.6 h; Cmax [6]: 3.4 µM; AUC(0-t) [7]: 10.3 µM·h; AUC(0-inf) [8]: 10.5 µM·h; MRT [9]: 5.4 h; half-life [10]: 12.7 h
COc1ccc(CN2C[C@H]3CCCN4CCC[C@@H]([C@H]34)[C@H]2CCCCO)cc1 | > 40 | –
COC(=O)CCC[C@@H]1[C@H]2CCCN3CCC[C@H](CN1Cc1ccc(OC)c(OC)c1)[C@@H]23 | > 40 | –
O=C1CCC[C@@H]2[C@H]3CCCN4CCC[C@H](CN12)[C@@H]34 [SOPHORIDINE] | > 80 | Activity (HepG2 [4]): Active
CCOc1ccc(CN2C[C@H]3CCCN4CCC[C@@H]([C@H]34)[C@H]2CCCCO)cc1OC | > 40 | –
OCCCC[C@@H]1[C@H]2CCCN3CCC[C@H](CN1Cc1ccc4ccccc4c1)[C@@H]23 | 7.9 | –
OCCCC[C@@H]1[C@H]2CCCN3CCC[C@H](CN1Cc1cccc4ccccc14)[C@@H]23 | 6.8 | IC50 (MCF7 [2]): 9.07 µM; IC50 (MCF7 [3]): 9.51 µM
CC(C)(O)CCC[C@@H]1[C@H]2CCCN3CCC[C@H](CN1Cc1c4ccccc4cc4ccccc14)[C@@H]23 | 2.1 | –
CC(=O)O[C@H]1C(=O)[C@@]2(C)[C@H]([C@H](OC(=O)c3ccccc3)[C@]3(O)C[C@H](OC(=O)[C@H](O)[C@@H](NC(=O)c4ccccc4)c4ccccc4)C(C)=C1C3(C)C)[C@]1(OC(C)=O)CO[C@@H]1C[C@@H]2O [PACLITAXEL] | 15.6 | –
COC(=O)CCC[C@@H]1[C@H]2CCCN3CCC[C@H](CN1Cc1cccc(OC)c1)[C@@H]23 | 10.7 | –
